Measurements: ChEMBL document CHEMBL4689842, “EUbOPEN Chemogenomics Library wave 1” (2021)

System: U2OS
Assay: Multiplex assay against U2OS
Type: toxicity, cell-based
Settings: human
Outline: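 On a CQ1 microscope at 37°C and 5% CO2, live cells were imaged after compound addition. They had been stained at seeding with Hoechst33342, BioTracker Green Microtubule Cytoskeleton Dye, MitoTracker Red and Annexin V Alexa Fluor 680. CellPathfinder machine-learning gating assigned cells to Hoechst high-intensity objects or normal cells, normal cells to healthy, pyknosed or fragmented nuclei, and pyknosed cells to mitotic or apoptotic. Tubulin, mitochondrial-mass and membrane-permeability phenotypes are per cents of healthy-nucleus cells.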

[1] = 12 h, 1 µM, compound concentration 1 uM, replicate 1
[2] = 12 h, 1 µM, compound concentration 1 uM, replicate 2
[3] = 12 h, 10 µM, compound concentration 10 uM, replicate 1
[4] = 12 h, 10 µM, compound concentration 10 uM, replicate 2
[5] = 24 h, 1 µM, compound concentration 1 uM, replicate 1
[6] = 24 h, 1 µM, compound concentration 1 uM, replicate 2
[7] = 24 h, 10 µM, compound concentration 10 uM, replicate 1
[8] = 24 h, 10 µM, compound concentration 10 uM, replicate 2

In the case of `Cc1nc(-c2cn3c(n2)-c2ccc(-c4cnn(C(C)(C)C(N)=O)c4)cc2OCC3)n(C(C)C)n1` [TASELISIB], the “Population Apoptotic (%)” value [1] was 54%, the “Population Fragmented Nuclei (%)” value [1] was 3% and the “Population Healthy Nuclei (%)” value [1] was 84%. The “Population Hoechst High Intensity Objects (%)” value [1] was 2%, the “Population Membrane Permeable-Phenotype (%)” value [1] was 16% and the “Population Mitochondria Different-Phenotype (%)” value [1] was 10%. The “Population Mitotic Cells (%)” value [1] was 45%, the “Population Normal (%)” value [1] was 97% and the “Population Pyknosed Nuclei (%)” value [1] was 11%. For the same compound, the “Population Tubulin-Different-Phenotype (%)” value [1] was 9%, the “Total Cell Count” value [1] was 181 and the “Population Apoptotic (%)” value [2] was 16%. The “Population Fragmented Nuclei (%)” value [2] was 12%, the “Population Healthy Nuclei (%)” value [2] was 77% and the “Population Hoechst High Intensity Objects (%)” value [2] was 12%. The “Population Membrane Permeable-Phenotype (%)” value [2] was 27%, the “Population Mitochondria Different-Phenotype (%)” value [2] was 20% and the “Population Mitotic Cells (%)” value [2] was 83%. For the same compound, the “Population Normal (%)” value [2] was 87%, the “Population Pyknosed Nuclei (%)” value [2] was 9% and the “Population Tubulin-Different-Phenotype (%)” value [2] was 25%. The “Total Cell Count” value [2] was 89, the “Population Apoptotic (%)” value [3] was 44% and the “Population Fragmented Nuclei (%)” value [3] was 5%. The “Population Healthy Nuclei (%)” value [3] was 89%, the “Population Hoechst High Intensity Objects (%)” value [3] was 2% and the “Population Membrane Permeable-Phenotype (%)” value [3] was 12%. The “Population Mitochondria Different-Phenotype (%)” value [3] was 19%, the “Population Mitotic Cells (%)” value [3] was 55% and the “Population Normal (%)” value [3] was 97%. The “Population Pyknosed Nuclei (%)” value [3] was 5%, the “Population Tubulin-Different-Phenotype (%)” value [3] was 24% and the “Total Cell Count” value [3] was 166. For the same compound, the “Population Apoptotic (%)” value [4] was 55%, the “Population Fragmented Nuclei (%)” value [4] was 9% and the “Population Healthy Nuclei (%)” value [4] was 78%. The “Population Hoechst High Intensity Objects (%)” value [4] was 16%, the “Population Membrane Permeable-Phenotype (%)” value [4] was 18% and the “Population Mitochondria Different-Phenotype (%)” value [4] was 12%. The “Population Mitotic Cells (%)” value [4] was 44%, the “Population Normal (%)” value [4] was 83% and the “Population Pyknosed Nuclei (%)” value [4] was 12%. The “Population Tubulin-Different-Phenotype (%)” value [4] was 12%, the “Total Cell Count” value [4] was 65 and the “Population Apoptotic (%)” value [5] was 40%. The “Population Fragmented Nuclei (%)” value [5] was 6%, the “Population Healthy Nuclei (%)” value [5] was 80% and the “Population Hoechst High Intensity Objects (%)” value [5] was 4%. The “Population Membrane Permeable-Phenotype (%)” value [5] was 15%, the “Population Mitotic Cells (%)” value [5] was 59% and the “Population Normal (%)” value [5] was 95%. For the same compound, the “Population Pyknosed Nuclei (%)” value [5] was 13%, the “Population Tubulin-Different-Phenotype (%)” value [5] was 12% and the “Total Cell Count” value [5] was 240. For the same compound, the “Population Apoptotic (%)” value [6] was 27%, the “Population Fragmented Nuclei (%)” value [6] was 20% and the “Population Healthy Nuclei (%)” value [6] was 64%. For the same compound, the “Population Hoechst High Intensity Objects (%)” value [6] was 6%, the “Population Membrane Permeable-Phenotype (%)” value [6] was 21% and the “Population Mitochondria Different-Phenotype (%)” value [6] was 6%. For the same compound, the “Population Mitotic Cells (%)” value [6] was 72%, the “Population Normal (%)” value [6] was 93% and the “Population Pyknosed Nuclei (%)” value [6] was 15%. The “Population Tubulin-Different-Phenotype (%)” value [6] was 29%, the “Total Cell Count” value [6] was 91 and the “Population Apoptotic (%)” value [7] was 27%. The “Population Healthy Nuclei (%)” value [7] was 91%, the “Population Hoechst High Intensity Objects (%)” value [7] was 1% and the “Population Mitochondria Different-Phenotype (%)” value [7] was 11%. The “Population Mitotic Cells (%)” value [7] was 72%, the “Population Normal (%)” value [7] was 98% and the “Population Pyknosed Nuclei (%)” value [7] was 4%. The “Population Tubulin-Different-Phenotype (%)” value [7] was 26%, the “Total Cell Count” value [7] was 168 and the “Population Apoptotic (%)” value [8] was 60%. For the same compound, the “Population Fragmented Nuclei (%)” value [8] was 4%, the “Population Healthy Nuclei (%)” value [8] was 83% and the “Population Hoechst High Intensity Objects (%)” value [8] was 4%. The “Population Membrane Permeable-Phenotype (%)” value [8] was 13%, the “Population Mitochondria Different-Phenotype (%)” value [8] was 15% and the “Population Mitotic Cells (%)” value [8] was 40%. For the same compound, the “Population Normal (%)” value [8] was 95%, the “Population Pyknosed Nuclei (%)” value [8] was 11% and the “Population Tubulin-Different-Phenotype (%)” value [8] was 20%. The “Total Cell Count” value [8] was 67.
